Assay results as given in ChEMBL document CHEMBL1955842, “Substituent effects on P2-cyclopentyltetrahydrofuranyl urethanes: design, synthesis, and X-ray studies of potent HIV-1 protease inhibitors” (Bioorg Med Chem Lett, 2012).

What was measured:
[1] = system: Human immunodeficiency virus 1; assay: Antiviral activity against HIV1 MDR/G harboring protease L10I, V11I, T12E, I15V, L19I, R41K, M46L, L63P, A71T, V82A, and L90M mutant infected in PHA-PBM cells assessed as inhibition of p24 Gag protein production; format: functional, organism-based; details: Human immunodeficiency virus 1, MDR/G, PBMC
Outline: (§1)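 EC50 measured against each isolate. Assays run in duplicate. Values are means (±1 standard deviation) from two or three independent experiments. Fold-change for each isolate is its EC50 relative to the EC50 for wild-type HIV-1ERS104pre.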

[2] = system: Human immunodeficiency virus 1; assay: Antiviral activity against HIV1 MDR/B harboring protease L10I, K14R, L33I, M36I, M46I, F53I, K55R, I62V, L63P, A71V, G73S, V82A, L90M, I93L mutant infected in PHA-PBM cells assessed as inhibition of p24 Gag protein production; format: functional, organism-based; details: Human immunodeficiency virus 1, MDR/B, PBMC; outline: as §1
[3] = system: Human immunodeficiency virus 1; assay: Antiviral activity against HIV1 MDR/TM harboring protease L10I, K14R, R41K, M46L, I54V, L63P, A71V, V82A, L90M, I93L mutant infected in PHA-PBM cells assessed as inhibition of p24 Gag protein production; format: functional, organism-based; details: Human immunodeficiency virus 1, MDR/TM, PBMC; outline: as §1
[4] = system: Human immunodeficiency virus 1; assay: Antiviral activity against HIV1 MDR/C harboring protease L10I, I15V, K20R, L24I, M36I, M46L, I54V, I62V, L63P, K70Q, V82A, and L89 mutant infected in PHA-PBM cells assessed as inhibition of p24 Gag protein production; format: functional, organism-based; details: Human immunodeficiency virus 1, MDR/C, PBMC; outline: as §1
[5] = system: Human immunodeficiency virus 1; assay: Antiviral activity against HIV1 […] infected in human MT2 cells by MTT assay; format: functional, organism-based; details: Human immunodeficiency virus 1, MT2
Outline: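 MT-2 human T-lymphoid cells (2 × 10^3) infected with 100 TCID50 of HIV-1LAI and cultured with inhibitor present. IC50 read out by MTT assay.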

Protease = Protease (Human immunodeficiency virus 1, UniProt Q9YQ12); assay: Inhibition of HIV1 protease using hexapeptide Ac-Thr-Ile-Nle-Nle-Gln-Arg-NH2 as substrate by fluorimetric assay
Sequence of Protease (Q9YQ12 whole entry): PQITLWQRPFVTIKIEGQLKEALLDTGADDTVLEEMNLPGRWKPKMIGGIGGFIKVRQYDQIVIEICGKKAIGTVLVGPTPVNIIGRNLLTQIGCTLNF

[6] = system: Human immunodeficiency virus 1; assay: Ratio of EC50 for HIV1 MDR/G harboring protease L10I, V11I, T12E, I15V, L19I, R41K, M46L, L63P, A71T, V82A, and L90M mutant to EC50 for HIV1 ERS104 harboring wild type protease; format: functional
Outline: (§2)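 Fold-change: EC50 against each multidrug-resistant HIV-1 isolate divided by EC50 against wild-type HIV-1ERS104pre. Assays run in duplicate; values are means (±1 standard deviation) from two or three independent experiments.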

[7] = system: Human immunodeficiency virus 1; assay: Ratio of EC50 for HIV1 MDR/C harboring protease L10I, I15V, K20R, L24I, M36I, M46L, I54V, I62V, L63P, K70Q, V82A, and L89 mutant to EC50 for HIV1 ERS104 harboring wild type protease; format: functional; outline: as §2
[8] = system: Human immunodeficiency virus 1; assay: Ratio of EC50 for HIV1 MDR/TM harboring protease L10I, K14R, R41K, M46L, I54V, L63P, A71V, V82A, L90M, I93L mutant to EC50 for HIV1 ERS104 harboring wild type protease; format: functional; outline: as §2
[9] = system: Human immunodeficiency virus 1; assay: Antiviral activity against wild type HIV1 ERS104 infected in PHA-PBM cells assessed as inhibition of p24 Gag protein production; format: functional, organism-based; details: Human immunodeficiency virus 1, ERS104, PBMC; outline: as §1
[10] = system: Human immunodeficiency virus 1; assay: Ratio of EC50 for HIV1 MDR/B harboring protease L10I, K14R, L33I, M36I, M46I, F53I, K55R, I62V, L63P, A71V, G73S, V82A, L90M, I93L mutant to EC50 for HIV1 ERS104 harboring wild type protease; format: functional; outline: as §2

Q: What does the source list for `CC(C)CN(C[C@@H](O)[C@H](Cc1ccccc1)NC(=O)O[C@H]1CO[C@H]2OCC[C@H]21)S(=O)(=O)c1ccc(N)cc1`?
A: EC50 [1]: 11 nM; EC50 [2]: 19 nM; EC50 [3]: 28 nM; EC50 [4]: 11 nM

Q: What does the source list for `COc1ccc(S(=O)(=O)N(CC(C)C)C[C@@H](O)[C@H](Cc2ccccc2)NC(=O)O[C@@H]2C[C@@H]3[C@H](NC(C)=O)CO[C@@H]3C2)cc1`?
A: IC50 [5]: 25 nM; Ki (Protease): 0.0074 nM

Q: What does the source list for `COc1ccc(S(=O)(=O)N(CC(C)C)C[C@@H](O)[C@H](Cc2ccccc2)NC(=O)O[C@@H]2C[C@@H]3[C@@H](NC(C)=O)CO[C@@H]3C2)cc1`?
A: IC50 [5]: 31 nM; Ki (Protease): 0.0075 nM

Q: Which results are given for `COC(=O)N[C@@H]1CO[C@@H]2C[C@H](OC(=O)N[C@@H](Cc3ccccc3)[C@H](O)CN(CC(C)C)S(=O)(=O)c3ccc(OC)cc3)C[C@H]12`?
A: EC50 [1]: 39 nM; Ratio EC50 [6]: 1; Ratio EC50 [7]: 1; EC50 [2]: 75 nM; Ratio EC50 [8]: 3; IC50 [5]: 1.6 nM; EC50 [3]: 74 nM; EC50 [9]: 29 nM; Ratio EC50 [10]: 3; EC50 [4]: 30 nM

Q: With `COC(=O)N[C@H]1CO[C@@H]2C[C@H](OC(=O)N[C@@H](Cc3ccccc3)[C@H](O)CN(CC(C)C)S(=O)(=O)c3ccc(OC)cc3)C[C@H]12` as the molecule, how does the EC50 [1] read?
A: The EC50 was 20 nM.

Q: What about the “Ratio EC50” value [6] of the same molecule?
A: The value was 7.

Q: And the “Ratio EC50” value [7]?
A: Its value is 5.

Q: What about the EC50 [2] of the same molecule?
A: Its EC50 is 18 nM.

Q: What about the “Ratio EC50” value [8] of the same molecule?
A: Its value is 8.

Q: What about the IC50 [5] of the same molecule?
A: The IC50 was 4.6 nM.

Q: What about the Ki (Protease) of the same molecule?
A: Its Ki is 0.004 nM.

Q: And the EC50 [3]?
A: The EC50 was 24 nM.

Q: And the EC50 [9]?
A: The EC50 was 3 nM.

Q: And the “Ratio EC50” value [10]?
A: Its value is 6.

Q: What about the EC50 [4] of the same molecule?
A: The EC50 was 15 nM.

Q: How did the IC50 [5] turn out when `COc1ccc(S(=O)(=O)N(CC(C)C)C[C@@H](O)[C@H](Cc2ccccc2)NC(=O)O[C@@H]2C[C@@H]3[C@H](NS(C)(=O)=O)CO[C@@H]3C2)cc1` was run?
A: Its IC50 is 28 nM.

Q: What about the Ki (Protease) of the same molecule?
A: The Ki was 0.032 nM.

Q: For `COc1ccc(S(=O)(=O)N(CC(C)C)C[C@@H](O)[C@H](Cc2ccccc2)NC(=O)O[C@@H]2C[C@@H]3[C@@H](NS(C)(=O)=O)CO[C@@H]3C2)cc1`, which IC50 [5] is on record?
A: The IC50 was 50 nM.

Q: What about the Ki (Protease) of the same molecule?
A: Its Ki is 0.18 nM.

Q: What does the source list for `COc1ccc(S(=O)(=O)N(CC(C)C)C[C@@H](O)[C@H](Cc2ccccc2)NC(=O)O[C@@H]2C[C@@H]3[C@@H](OC(=O)N(C)C)CO[C@@H]3C2)cc1`?
A: IC50 [5]: 4.7 nM; Ki (Protease): 0.02 nM
